Test results reported in ChEMBL document CHEMBL3425488, “Novel histone deacetylase inhibitors induce growth arrest, apoptosis, and differentiation in sarcoma cancer stem cells” (J Med Chem, 2015).
pIC50: −log10 of the molar value.

Key:
Histone deacetylase 2 = Histone deacetylase 2 (Homo sapiens, UniProt Q92769); test: Inhibition of recombinant HDAC2 (unknown origin) by homogeneous fluorescence release assay
[1] = biological target: T1, Protein deacetylase HDAC6 (Homo sapiens, UniProt Q9UBN7); test: Inhibition of recombinant HDAC6 (unknown origin) by homogeneous fluorescence release assay
T1 sequence (Q9UBN7 whole entry): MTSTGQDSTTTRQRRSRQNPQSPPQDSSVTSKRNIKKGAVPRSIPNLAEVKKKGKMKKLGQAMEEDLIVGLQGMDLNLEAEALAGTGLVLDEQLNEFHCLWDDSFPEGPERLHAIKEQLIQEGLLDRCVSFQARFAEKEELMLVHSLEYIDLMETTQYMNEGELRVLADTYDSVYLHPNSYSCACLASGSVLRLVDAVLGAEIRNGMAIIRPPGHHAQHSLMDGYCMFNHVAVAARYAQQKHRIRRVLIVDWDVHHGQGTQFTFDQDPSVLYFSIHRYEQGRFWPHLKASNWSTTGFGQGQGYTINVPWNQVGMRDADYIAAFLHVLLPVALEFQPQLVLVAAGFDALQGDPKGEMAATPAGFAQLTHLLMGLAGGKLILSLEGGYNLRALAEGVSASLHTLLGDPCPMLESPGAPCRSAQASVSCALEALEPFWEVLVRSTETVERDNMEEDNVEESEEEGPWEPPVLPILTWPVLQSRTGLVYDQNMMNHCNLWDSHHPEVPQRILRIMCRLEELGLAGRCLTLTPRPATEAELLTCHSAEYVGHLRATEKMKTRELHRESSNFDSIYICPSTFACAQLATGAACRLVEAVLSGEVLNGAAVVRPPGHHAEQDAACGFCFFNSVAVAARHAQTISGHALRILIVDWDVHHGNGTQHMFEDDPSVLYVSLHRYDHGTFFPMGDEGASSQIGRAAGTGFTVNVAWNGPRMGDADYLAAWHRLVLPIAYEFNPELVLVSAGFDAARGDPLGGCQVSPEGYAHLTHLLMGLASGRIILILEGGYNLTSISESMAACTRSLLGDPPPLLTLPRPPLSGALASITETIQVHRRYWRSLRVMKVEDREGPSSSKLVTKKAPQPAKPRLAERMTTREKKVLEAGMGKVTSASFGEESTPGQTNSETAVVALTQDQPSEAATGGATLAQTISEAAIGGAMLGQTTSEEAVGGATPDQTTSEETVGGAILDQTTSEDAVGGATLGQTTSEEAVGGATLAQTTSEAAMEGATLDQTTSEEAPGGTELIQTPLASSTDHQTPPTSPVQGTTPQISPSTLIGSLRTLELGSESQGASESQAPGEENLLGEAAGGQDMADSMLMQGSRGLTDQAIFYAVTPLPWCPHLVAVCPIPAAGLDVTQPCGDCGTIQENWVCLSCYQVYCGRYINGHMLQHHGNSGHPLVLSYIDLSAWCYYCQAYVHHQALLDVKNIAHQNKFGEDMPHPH

Histone deacetylase 8 = biological target: T2, Histone deacetylase 8 (Homo sapiens, UniProt Q9BY41); test: Inhibition of recombinant HDAC8 (unknown origin) by homogeneous fluorescence release assay
T2 sequence (Q9BY41 whole entry): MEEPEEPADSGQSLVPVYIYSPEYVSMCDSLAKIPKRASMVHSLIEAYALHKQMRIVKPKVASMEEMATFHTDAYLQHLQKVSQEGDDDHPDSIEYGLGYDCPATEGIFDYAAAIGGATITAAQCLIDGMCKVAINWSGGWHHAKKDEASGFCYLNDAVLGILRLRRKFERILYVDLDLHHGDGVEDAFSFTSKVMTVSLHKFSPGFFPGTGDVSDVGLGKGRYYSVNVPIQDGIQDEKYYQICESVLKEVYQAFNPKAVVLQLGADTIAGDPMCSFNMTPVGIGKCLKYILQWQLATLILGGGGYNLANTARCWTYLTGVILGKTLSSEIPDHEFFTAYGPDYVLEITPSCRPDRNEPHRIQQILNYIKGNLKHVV

[2] = biological target: T3, Polyamine deacetylase HDAC10 (Homo sapiens, UniProt Q969S8); test: Inhibition of recombinant HDAC10 (unknown origin) by homogeneous fluorescence release assay
T3 sequence (Q969S8 whole entry): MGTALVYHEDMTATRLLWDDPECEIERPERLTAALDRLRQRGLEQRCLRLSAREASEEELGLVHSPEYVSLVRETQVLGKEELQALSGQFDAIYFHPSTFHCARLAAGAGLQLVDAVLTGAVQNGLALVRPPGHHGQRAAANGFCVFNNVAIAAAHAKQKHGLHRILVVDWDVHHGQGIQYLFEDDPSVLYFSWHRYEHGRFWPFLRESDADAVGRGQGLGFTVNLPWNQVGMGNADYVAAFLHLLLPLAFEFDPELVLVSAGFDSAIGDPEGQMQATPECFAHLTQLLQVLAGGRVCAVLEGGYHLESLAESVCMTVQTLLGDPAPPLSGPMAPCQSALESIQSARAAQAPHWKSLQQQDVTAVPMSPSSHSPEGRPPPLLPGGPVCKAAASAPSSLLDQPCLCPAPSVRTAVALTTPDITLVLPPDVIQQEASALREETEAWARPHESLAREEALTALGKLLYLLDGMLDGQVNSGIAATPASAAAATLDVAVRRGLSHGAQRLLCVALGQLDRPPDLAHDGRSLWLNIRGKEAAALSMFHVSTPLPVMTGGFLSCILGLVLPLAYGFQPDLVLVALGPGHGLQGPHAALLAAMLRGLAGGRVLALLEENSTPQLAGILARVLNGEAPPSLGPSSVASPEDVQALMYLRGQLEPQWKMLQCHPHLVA

[3] = Cytotoxicity against human MG63 cells assessed as growth inhibition at 0.5 uM treated for 14 days measured on day 14 post last treatment by Alamar Blue assay; type: cell-based; settings: mg-63, 336 h
Method in brief: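 MG-63 sarcosphere-derived cells, 10000 seeded, grown in complete α-MEM to 70% confluence. Then kept in mineralization medium (10 mM β-glycerophosphate, 10−8 M dexamethasone, ascorbic acid 2-phosphate) with continuous compound exposure (0.025–0.5 μM) for 14 days. Viability then read by Alamar Blue.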

Sequence of Histone deacetylase 2 (Q92769 whole entry): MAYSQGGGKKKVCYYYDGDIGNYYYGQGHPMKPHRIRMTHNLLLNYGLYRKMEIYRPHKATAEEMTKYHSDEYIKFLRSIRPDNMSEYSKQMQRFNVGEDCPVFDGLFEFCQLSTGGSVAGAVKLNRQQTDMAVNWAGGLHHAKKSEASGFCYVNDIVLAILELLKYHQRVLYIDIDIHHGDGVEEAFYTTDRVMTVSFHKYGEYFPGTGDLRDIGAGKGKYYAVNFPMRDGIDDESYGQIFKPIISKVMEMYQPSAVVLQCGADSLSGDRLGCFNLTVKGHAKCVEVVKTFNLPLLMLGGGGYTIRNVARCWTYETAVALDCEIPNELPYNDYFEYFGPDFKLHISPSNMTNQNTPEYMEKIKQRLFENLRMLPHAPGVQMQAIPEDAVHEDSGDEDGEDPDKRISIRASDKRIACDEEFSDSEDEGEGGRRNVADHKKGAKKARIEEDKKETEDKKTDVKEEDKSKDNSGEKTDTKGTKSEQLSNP

SMILES: O=C(/C=C/c1ccc(NC(=O)C(Cc2ccccc2)c2ccccc2)cn1)NO (stereo not given)
- pIC50 (Histone deacetylase 2): 5.75
- pIC50 [1]: 8.00
- pIC50 (Histone deacetylase 8): 6.21
- pIC50 [2]: 5.74
- Activity [3]: Toxic
